Assay results from ChEMBL document CHEMBL1126947, “Synthesis and evaluation of 1-acyl-1,2-bis(methylsulfonyl)-2-(2- chloroethyl)hydrazines as antineoplastic agents” (J Med Chem, 1993).

Columns and labels:
[1] = Relative rate of decomposition is the rate of decomposition in the presence of 10 mMGSH/rate of decomposition in buffer alone; type: ADME
Procedure, shortened: (§1)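 Phenol red acidification (560 nm) was run in 1 mM potassium phosphate, pH 7.4, 37 °C, with 10 mM GSH added and 1 mM drug. Rates assumed 2 H⁺ released per mol during GSH-initiated decomposition. HCl calibration was done in the GSH-containing mixture. The relative rate is the GSH rate divided by the buffer-alone rate.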

[2] = Initial rate of decomposition (1 mM) in 1 mM potassium phosphate buffer; type: ADME; settings: 1000 µM
Procedure, shortened: (§2)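 Decomposition was followed at 37 °C, pH 7.4, by phenol red (20 mg/L) acidification at 560 nm in 1 mM potassium phosphate. Drug was at 1 mM final, added from a DMSO stock. Rates were calculated as 3 H⁺ per mol for acyl compounds, calibrated with HCl standards. The relative rate is the acyl compound rate divided by the reference tris(sulfonyl) rate.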

[3] = Relative rate of decomposition is the rate of decomposition in the presence of 2% serum/rate of hydrolysis in buffer alone.; type: ADME
Procedure, shortened: (§3)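 Hydrolysis was followed by phenol red acidification (560 nm) at pH 7.4, 37 °C, in weak phosphate buffer containing 2% CD-1 mouse serum. Serum came from female CD-1 mice bled by cardiac puncture: blood from 3 mice was pooled, clotted 30 min at 37 °C, centrifuged, and kept on ice ≤6 h. HCl calibration was done in the serum mixture. The relative rate is the serum rate divided by the buffer rate.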

[4] = Relative rate of decomposition is the rate of decomposition of acyl compound to that of rate of decomposition of compound; type: ADME; procedure, shortened: as §2
[5] = Rate of decomposition in presence of 10 mM glutathione (GSH); type: ADME; procedure, shortened: as §1
Mus musculus [6] = test: Compound was tested for percent cures (60-day survivors) in mice at 10 mg/kg; type: functional
Procedure, shortened: (§4)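 L1210 leukemia was passaged in donor CD2F1 mice. Each recipient mouse received 10⁵ cells. Drug was given ip in 100% DMSO once daily for 6 days, starting 24 h after implantation, at 5–20 mg/kg. Groups were 5–10 mice, with vehicle controls. %T/C = mean survival treated/control × 100, excluding cures. Cures = 60-day survivors. Body-weight change during therapy was taken as toxicity.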

L1210 [7] = test: Average percent change in body weight against L1210 leukemia in mice at 10 mg/kg; type: functional, Mus musculus
Procedure, shortened: (§5)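 L1210 leukemia, 10⁵ cells ip per recipient mouse (cells from ip passage in CD₂F₁ donors plus culture). Drug ip in 100% DMSO, ≤0.025 mL, once daily ×6 starting 24 h after implantation; groups of 5 mice (5–10 per group per footnote). Toxicity read-out: average percent change in body weight from onset to termination of therapy; vehicle-treated tumor-bearing controls included.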

[8] = Rate of decomposition in presence of CD-1 mouse serum; type: ADME; procedure, shortened: as §3
Mus musculus [9] = test: Average survival time of treated/control mice X 100 was determined at 20 mg/kg; type: functional; procedure, shortened: as §4
Mus musculus [10] = test: Compound was tested for percent cures (60-day survivors) in mice at 20 mg/kg; type: functional; procedure, shortened: as §4
L1210 [11] = test: Average percent change in body weight against L1210 leukemia in mice at 20 mg/kg; type: functional, Mus musculus; procedure, shortened: as §5
Mus musculus [12] = test: Average survival time of treated/control mice X 100 was determined at 10 mg/kg; type: functional; procedure, shortened: as §4
Mus musculus [13] = test: Compound was tested for percent cures (60-day survivors) in mice at 60 mg/kg; type: functional
L1210 [14] = test: Average percent change in body weight against L1210 leukemia in mice at 60 mg/kg; type: functional, Mus musculus
P388 = test: Optimal Antitumor Effect was expressed as cures/total against P388, ip, leukemia in mice (i.p.) 200 mg/kg; 3/6; type: functional, Mus musculus; settings: route intraperitoneal
M5076 [15] = test: Optimal Antitumor Effect was expressed as % T/C against M5076, sc leukemia in mice (i.v.) 36 mg/kg; type: functional, Mus musculus; settings: route intravenous
Procedure, shortened: (§6)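 Second M5076 sc experiment in C57BL/6 mice: drug iv in 100% DMSO, fixed 10 μL, every other day ×5 from day 1; eight mice/group. Outputs: %T/C (median survival ratio) and T − C growth delay to 1 g tumor, treated minus control.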

M109 [16] = test: Optimal Antitumor Effect was expressed as T-C against M109, sc leukemia in mice (i.v.) 48 mg/kg; type: functional, Mus musculus; settings: route intravenous
M109 [17] = test: Optimal Antitumor Effect was expressed as % T/C against M109, sc leukemia in mice (i.v.) 30 mg/kg; type: functional, Mus musculus; settings: route intravenous
Procedure, shortened: (§7)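 M109 lung carcinoma implanted sc (fragments passaged in Balb/c mice); drug iv in 10% DMSO in saline, 0.01 mL/g, every third day ×4 starting day 1. Eight mice/group, ≥3 dose levels. Read-outs: %T/C from median survival, and T − C = difference in median days for treated vs untreated tumors to reach 1 g (1 mm³ = 1 mg).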

M109 [18] = test: Optimal Antitumor Effect was expressed as T-C against M109, sc leukemia in mice (i.v.) 60 mg/kg; type: functional, Mus musculus; settings: route intravenous; procedure, shortened: as §7
M109 [19] = test: Optimal Antitumor Effect was expressed as % T/C against M109, sc leukemia in mice (i.v.) 60 mg/kg; type: functional, Mus musculus; settings: route intravenous; procedure, shortened: as §7
Mus musculus [20] = test: Compound was tested for percent cures (60-day survivors) in mice at 7.5 mg/kg; type: functional; procedure, shortened: as §4
M109 [21] = test: Optimal Antitumor Effect was expressed as T-C against M109, sc leukemia in mice (i.v.) 30 mg/kg; type: functional, Mus musculus; settings: route intravenous; procedure, shortened: as §7
M5076 [22] = test: Optimal Antitumor Effect was expressed as % T/C against M5076, sc leukemia in mice (i.v.) 20 mg/kg; type: functional, Mus musculus; settings: route intravenous
Procedure, shortened: (§8)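 M5076 reticulum cell sarcoma sc in C57BL/6 mice (fragment passage); drug iv in 10% DMSO in saline, 0.01 mL/g, every other day ×5 from day 1; eight mice/group. %T/C from median survival ratio; T − C = difference in median days for treated vs untreated tumors to reach 1 g.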

M5076 [23] = test: Optimal Antitumor Effect was expressed as % T-C against M5076, sc leukemia in mice (i.v.) 36 mg/kg; type: functional, Mus musculus; settings: route intravenous; procedure, shortened: as §6
B16 = test: Optimal Antitumor Effect was expressed as T-C against B16 i.d. leukemia in mice (i.p.) 100 mg/kg; type: functional, Mus musculus; settings: route intraperitoneal
L1210 [24] = test: Average percent change in body weight against L1210 leukemia in mice at 7.5 mg/kg; type: functional, Mus musculus; procedure, shortened: as §5
M5076 [25] = test: Optimal Antitumor Effect was expressed as T-C against M5076, sc leukemia in mice (i.v.) 40 mg/kg; type: functional, Mus musculus; settings: route intravenous; procedure, shortened: as §8
M109 [26] = test: Optimal Antitumor Effect was expressed as % T/C against M109, sc leukemia in mice (i.v.) 32 mg/kg; type: functional, Mus musculus; settings: route intravenous
Mus musculus [27] = test: Average survival time of treated/control mice X 100 was determined at 7.5 mg/kg; type: functional; procedure, shortened: as §4
M109 [28] = test: Optimal Antitumor Effect was expressed as % T/C against M109, ip leukemia in mice (i.p.) 60 mg/kg; type: functional, Mus musculus; settings: route intraperitoneal
Procedure, shortened: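 M109 lung carcinoma ip in Balb/c-passaged line; drug ip every third day ×4 from day 1, as fine suspension in 10% DMSO in carboxymethylcellulose with Tween 80 (0.5 mL). Eight mice/group, ≥3 dose levels. %T/C = median survival treated/control ×100; deaths before day 10 counted as toxic.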

Row | Compound | Relative rate of decomposition [1] | Rate of decomposition [2] | Relative rate of decomposition [3] | Relative rate of decomposition [4] | Rate of decomposition [5] | Cures (Mus musculus [6]) [%] | Body weight (L1210 [7]) [%] | Rate of decomposition [8] | further results
1 | COCC(=O)N(N(CCCl)S(C)(=O)=O)S(C)(=O)=O | 50.6 | 2.9 (nM of drug) min-1 ml-1 | 3 | 0.3 | 147 (nM of drug) min-1 ml-1 | 100 | -8.4 | 8.57 (nM of drug) min-1 ml-1 | 
2 | CS(=O)(=O)N(CCCl)N(C(=O)c1ccccc1)S(C)(=O)=O | 223 | 1.02 (nM of drug) min-1 ml-1 | 7.7 | 0.11 | 227 (nM of drug) min-1 ml-1 |  |  | 7.86 (nM of drug) min-1 ml-1 | T/C (Mus musculus [9]): 160%; Cures (Mus musculus [10]): 20%; Body weight (L1210 [11]): -7.7%
3 | CC(C)(C)C(=O)N(N(CCCl)S(C)(=O)=O)S(C)(=O)=O |  | <= 0.1 (nM of drug) min-1 ml-1 |  |  | 11 (nM of drug) min-1 ml-1 |  |  | 0.78 (nM of drug) min-1 ml-1 | T/C (Mus musculus [9]): 302%; Cures (Mus musculus [10]): 60%; Body weight (L1210 [11]): 0%
4 | CCC(=O)N(N(CCCl)S(C)(=O)=O)S(C)(=O)=O |  | <= 0.1 (nM of drug) min-1 ml-1 |  |  | 12.8 (nM of drug) min-1 ml-1 | 90 | -6.4 | 0.45 (nM of drug) min-1 ml-1 | T/C (Mus musculus [12]): 217%
5 | CCCC(=O)N(N(CCCl)S(C)(=O)=O)S(C)(=O)=O |  | <= 0.1 (nM of drug) min-1 ml-1 |  |  | 10.3 (nM of drug) min-1 ml-1 | 20 | 0 | 0.34 (nM of drug) min-1 ml-1 | T/C (Mus musculus [12]): 207%
6 | CS(=O)(=O)N(CCCl)N(S(C)(=O)=O)S(C)(=O)=O |  | 9.58 (nM of drug) min-1 ml-1 |  | 1 |  |  |  |  | Cures (Mus musculus [13]): 100%; Body weight (L1210 [14]): -7.2%
7 | CC(=O)N(N(CCCl)S(C)(=O)=O)S(C)(=O)=O | 60.3 | 0.24 (nM of drug) min-1 ml-1 | 3.7 | 0.03 (nM of drug) min-1 ml-1 | 14.5 (nM of drug) min-1 ml-1 |  |  | 0.89 (nM of drug) min-1 ml-1 | Cures/total (P388): 3; T/C (M5076 [15]): 122%; T-C (M109 [16]): 14.5 days; T/C (M109 [17]): 128%; T-C (M109 [18]): 3 days; T/C (M109 [19]): 133%; Cures (Mus musculus [20]): 80%; T-C (M109 [21]): 10.5 days; T/C (M5076 [22]): 156%; T-C (M5076 [23]): 20.8 days; T-C (B16): 12 days; Body weight (L1210 [24]): 1%; T-C (M5076 [25]): 18.3 days; T/C (M109 [26]): 136%; T/C (Mus musculus [27]): 341%; T/C (M109 [28]): 231%
